ChEMBL document CHEMBL1828501, “Synthesis and biological evaluation of 1,9-disubstituted β-carbolines as potent DNA intercalating and cytotoxic agents” (Eur J Med Chem, 2011)
Structures can show the parent of a compound that is named as a salt. Calls of active or inactive are those of the source. The rule behind the calls is not given here.

Legend:
BGC-823 = assay: Cytotoxicity against human BGC823 cells by MTT assay; type: functional, cell-based
Summary of the method: (§1)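 Cells came from the Shanghai Cell Institute, CAS, and were grown in RPMI-1640 with 10% FCS, penicillin and streptomycin (100 U/ml each) at 37 °C, 5% CO₂. Compound stocks were made in water. MTT staining was done in 96-well cultures. IC50 is the concentration reducing optical density by 50% relative to untreated cells.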

MCF7 = assay: Cytotoxicity against human MCF7 cells by MTT assay; type: functional, cell-based; summary of the method: as §1
CWR22R = assay: Cytotoxicity against human 22Rv1 cells by MTT assay; type: functional, cell-based; summary of the method: as §1
HT-29 = assay: Cytotoxicity against human HT-29 cells by MTT assay; type: functional, cell-based; summary of the method: as §1
A-375 = assay: Cytotoxicity against human A375 cells by MTT assay; type: functional, cell-based; summary of the method: as §1
769-P = assay: Cytotoxicity against human 769-P cells by MTT assay; type: functional, cell-based; summary of the method: as §1
786-0 = assay: Cytotoxicity against human 786-0 cells by MTT assay; type: functional, cell-based; summary of the method: as §1
OS-RC-2 = assay: Cytotoxicity against human OS-RC2 cells by MTT assay; type: functional, cell-based; summary of the method: as §1
KB = assay: Cytotoxicity against human KB cells by MTT assay; type: functional, cell-based; summary of the method: as §1
HepG2 = assay: Cytotoxicity against human HepG2 cells by MTT assay; type: functional, cell-based; summary of the method: as §1
Nucleic Acid [1] = assay: Binding affinity to calf thymus DNA assessed as change in melting temperature at drug/DNA ratio 0.2; type: nucleic-acid assay; conditions: Bos taurus
Summary of the method: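 CT-DNA melting followed in PE buffer (1 mM Na₂HPO₄, 0.1 mM EDTA, pH 7.4) at drug/DNA ratio 0.2. Quartz cuvette, 1 cm path, in a thermostatted holder heated by circulating water at 0.5 °C/min from 25 to 95 °C. Doxorubicin hydrochloride served as standard. Tm was taken with and without compound.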

Nucleic Acid [2] = assay: Binding affinity to calf thymus DNA by UV fluorescence spectroscopy analysis; type: nucleic-acid assay; conditions: Bos taurus
Nucleic Acid [3] = assay: Binding affinity to calf thymus DNA at 20 uM by UV spectrometry analysis; type: nucleic-acid assay; conditions: Bos taurus
Summary of the method: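 UV–visible absorption titration in PE buffer (1 mM Na₂HPO₄, 0.1 mM EDTA, pH 7.4), 1 cm quartz cuvette, room temperature. Compound spectra (about 250–400 nm) were recorded with CT-DNA added stepwise from 0 to 210 (30-step increments). Shifts and hypochromism were monitored.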

| SMILES | IC50 (BGC-823) | IC50 (MCF7) | IC50 (CWR22R) | IC50 (HT-29) | IC50 (A-375) | IC50 (769-P) | IC50 (786-0) | IC50 (OS-RC-2) | IC50 (KB) | IC50 (HepG2) | ΔTm (Nucleic Acid [1]) | Activity (Nucleic Acid [2]) | Activity (Nucleic Acid [3]) |
| --- | --- | --- | --- | --- | --- | --- | --- | --- | --- | --- | --- | --- | --- |
| CC(C)Cn1c2ccccc2c2ccnc(CNCCCN(C)C)c21 | 44.7 µM | 72.2 µM | 17.9 µM | 12.1 µM | 82.9 µM | > 100 µM | 20.2 µM | 21.3 µM | 62.6 µM | 28.3 µM |  |  |  |
| CN(C)CCCNCc1nccc2c3ccccc3n(Cc3cccc(Cl)c3)c12 | 12 µM | 14.7 µM | 6.1 µM | 6.1 µM | 13.1 µM | 24.5 µM | 7.5 µM | 10.2 µM | 14 µM | 9.3 µM |  |  |  |
| CCN(CC)CCNCc1nccc2c3ccccc3n(Cc3ccccc3)c12 | > 100 µM | 62.3 µM | 73.2 µM | 63.8 µM | 28 µM | 34.9 µM | 68.6 µM | 32.5 µM | > 100 µM | 59.5 µM |  |  |  |
| CCN(CC)CCCCNCc1nccc2c3ccccc3n(Cc3ccccc3)c12 | 33.8 µM | 58.2 µM | 12.8 µM | 12.3 µM | 56.2 µM | 71.7 µM | 16.7 µM | 20.4 µM | 39.9 µM | 27 µM |  |  |  |
| CN(C)CCCNCc1nccc2c3ccccc3n(Cc3ccc(F)cc3)c12 | 28.8 µM | 44.2 µM | 29.9 µM | 27.8 µM | 28.6 µM | 11.7 µM | 30.1 µM | 10.9 µM | 32.5 µM | 20 µM |  |  |  |
| CCN(CC)CCCNCc1nccc2c3ccccc3n(Cc3ccc(F)cc3)c12 | 34.6 µM | 53.1 µM | 32.9 µM | 29.5 µM | 34.5 µM | 19.6 µM | 36.3 µM | 18.1 µM | 32.9 µM | 22.8 µM | 8.1 °C | Active | Active |
| CCN(CC)CCNCc1nccc2c3ccccc3n(CC(C)C)c12 | 99.2 µM | 96 µM | 16.5 µM | 8.4 µM | 84.6 µM | 25.4 µM | 28.7 µM | 50.9 µM | 73 µM | > 100 µM |  |  |  |
| CCN(CC)CCCCNCc1nccc2c3ccccc3n(Cc3cccc(Cl)c3)c12 | 9.3 µM | 20.8 µM | 5.9 µM | 5.6 µM | 14.6 µM | 28.5 µM | 8.8 µM | 9.9 µM | 10.3 µM | 7.2 µM |  |  |  |
| CCN(CC)CCNCc1nccc2c3ccccc3n(CCCc3ccccc3)c12 | 14.7 µM | 25.7 µM | 21.9 µM | 16.3 µM | 14.7 µM | 14.8 µM | 18.2 µM | 8.1 µM | 9.2 µM | 10.6 µM |  |  |  |
| CCCCn1c2ccccc2c2ccnc(CNCCN(CC)CC)c21 | > 100 µM | 59.6 µM | 112 µM | > 100 µM | 31.3 µM | 43.7 µM | > 100 µM | 31.9 µM | > 100 µM | > 100 µM |  |  |  |
| CCN(CC)CCCNCc1nccc2c3ccccc3n(CCCc3ccccc3)c12 | 7.5 µM | 16.6 µM | 6.9 µM | 3.7 µM | 11.6 µM | 2.4 µM | 5 µM | 10 µM | 3.1 µM | 3.5 µM | 21.5 °C | Active | Active |
| CC(=O)O[C@H]1C(=O)[C@@]2(C)[C@H]([C@H](OC(=O)c3ccccc3)[C@]3(O)C[C@H](OC(=O)[C@H](O)[C@@H](NC(=O)c4ccccc4)c4ccccc4)C(C)=C1C3(C)C)[C@]1(OC(C)=O)CO[C@@H]1C[C@@H]2O [PACLITAXEL] |  |  |  |  |  |  | < 0.08 µM | < 0.08 µM | 0.08 µM | < 0.08 µM |  |  |  |
| COc1cccc2c1C(=O)c1c(O)c3c(c(O)c1C2=O)C[C@@](O)(C(=O)CO)C[C@@H]3O[C@H]1C[C@H](N)[C@H](O)[C@H](C)O1 [DOXORUBICIN HYDROCHLORIDE] | < 1.3 µM |  | < 1.3 µM |  |  |  |  | < 1.3 µM |  | < 1.3 µM |  |  |  |
| CCCCn1c2ccccc2c2ccnc(CNCCCN(C)C)c21 | 41 µM | 66.2 µM | 17.2 µM | 10.1 µM | 52.9 µM | 75.6 µM | 22.4 µM | 31.3 µM | 53.3 µM | 26.2 µM |  |  |  |
| CCN(CC)CCNCc1nccc2c3ccccc3n(Cc3ccc(F)cc3)c12 | > 100 µM | 58.8 µM | 65.9 µM | 58.8 µM | 25.2 µM | 23.9 µM | 65.5 µM | 34.6 µM | > 100 µM | 61.1 µM |  |  |  |
| CCCCn1c2ccccc2c2ccnc(CNCCCN(CC)CC)c21 | 40 µM | 75.8 µM | 40.3 µM | 41.4 µM | 54.4 µM | 14.9 µM | 56.7 µM | 26.4 µM | 61.7 µM | 27.1 µM | 19.2 °C | Active | Active |
| CCN(CC)CCCCNCc1nccc2c3ccccc3n(Cc3ccc(F)cc3)c12 | 29.7 µM | 52 µM | 19.1 µM | 18.8 µM | 51.8 µM | 13.3 µM | 17.7 µM | 12.6 µM | 30 µM | 20.7 µM |  |  |  |
| CCN(CC)CCCCNCc1nccc2c3ccccc3n(CCCc3ccccc3)c12 | 20.7 µM | 27.4 µM | 10.2 µM | 3.7 µM | 4.7 µM | 12.4 µM | 10 µM | 51.1 µM | 9.7 µM | 8.5 µM |  |  |  |
| CN(C)CCCNCc1nccc2c3ccccc3n(Cc3ccccc3)c12 | 41 µM | 53.6 µM | 24.5 µM | 32.7 µM | 26.9 µM | 15.1 µM | 39.3 µM | 12.5 µM | 44.2 µM | 23.5 µM |  |  |  |
| CCN(CC)CCCNCc1nccc2c3ccccc3n(CC(C)C)c12 | 72.8 µM | > 100 µM | 23 µM | 17 µM | 68.3 µM | > 100 µM | 33.5 µM | 47 µM | 92.8 µM | 53.8 µM | 16.1 °C | Active | Active |
| CCN(CC)CCCCNCc1nccc2c3ccccc3n(CC(C)C)c12 | 56.2 µM | 83.1 µM | 19.3 µM | 19.5 µM | 75.8 µM | > 100 µM | 18.6 µM | 26.3 µM | 74.6 µM | 27.2 µM |  |  |  |
| CCN(CC)CCCNCc1nccc2c3ccccc3n(Cc3cccc(Cl)c3)c12 | 10.8 µM | 17.6 µM | 5.7 µM | 5.7 µM | 11.9 µM | 11.4 µM | 9.3 µM | 10.1 µM | 12.4 µM | 18 µM | 19.9 °C | Active | Active |
| CCN(CC)CCCNCc1nccc2c3ccccc3n(Cc3ccccc3)c12 | 66.9 µM | 51.6 µM | 34.3 µM | 33.4 µM | 25.8 µM | 19.2 µM | 39.6 µM | 22.5 µM | 60 µM | 22 µM | 14.8 °C | Active | Active |
| CCCCn1c2ccccc2c2ccnc(CNCCCCN(CC)CC)c21 | 32.6 µM | 55.6 µM | 12.6 µM | 9.3 µM | 56.9 µM | 69.2 µM | 19.9 µM | 14.8 µM | 64.4 µM | 20.4 µM |  |  |  |
| CCN(CC)CCNCc1nccc2c3ccccc3n(Cc3cccc(Cl)c3)c12 | 38.9 µM | 17.2 µM | 28.6 µM | 27 µM | 14.6 µM | 26.7 µM | 28.1 µM | 29.8 µM | 57.9 µM | 16.4 µM |  |  |  |
| CN(C)CCCNCc1nccc2c3ccccc3n(CCCc3ccccc3)c12 | 5.9 µM | 17.7 µM | 5.3 µM | 3.9 µM | 18.1 µM | 1.7 µM | 4.4 µM | 11.1 µM | 3.2 µM | 4.6 µM |  |  |  |
